Experiments:
[1] = cited from earlier work
[2] = Bioavailability/food effect; assay type: in vivo; conditions: male, human, plasma, oral, 25 mg, Median t max
In short: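 Healthy men (18–45 y, BMI 18.5–29.9 kg/m2) in a randomised crossover received single oral 25 mg doses as tablet fasted, tablet after a high-fat, high-calorie meal, or 5-mg/mL solution fasted. Washout was at least 14 days, and PK sampling ran to Day 9 per period. Plasma was assayed by validated LC-MS/MS over 1.00–1000 nM (linear calibration, 1/x² weighting, QC in K3-EDTA plasma). Adjusted gMean ratios are reported with 90% CI.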

[3] = SRD component: plasma and urine pharmacokinetics; assay type: in vivo, human
healthy male volunteers [4] = test: Single-rising dose; assay type: in vivo, human
healthy male volunteers [5] = test: BA/FE component: safety and tolerability; assay type: in vivo, human; conditions: Part 2 (BA/FE), 25 mg, six of 11 subjects
In short: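 Open-label, randomised three-way crossover in 12 healthy men (18–45 y, BMI 18.5–29.9 kg/m2). Each received single oral 25 mg doses: tablet fasted, tablet after a standardised high-fat, high-calorie meal, and 5-mg/mL solution fasted, in one of six sequences. Washout between periods was at least 14 days. Safety was monitored to Day 9 of each period, with spontaneous AEs recorded by onset, end time and intensity.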

Q: For C[C@@H](Oc1ccc(S(C)(=O)=O)cc1C(=O)N1C[C@@H]2C[C@]2(c2cc(C(F)(F)F)on2)C1)C(F)(F)F [BI 425809], which “Biopharmaceutics Classification System class” value [1] is on record?
A: Its value is “Class II”.

Q: What about the Permeability [1] of the same compound?
A: The Permeability was “high”.

Q: And the Tmax ([2]; 25-mg solution, fasted)?
A: Its Tmax is 0.875 h.

Q: And the Tmax ([2]; 25-mg tablet, fasted)?
A: The Tmax was 4 h.

Q: And the Tmax ([2]; 25-mg tablet, fed)?
A: The Tmax was 1.77 h.

Q: What about the Fractional renal excretion ([3]; SRD, similar across all dose groups) of the same compound?
A: The Fractional renal excretion was 5%.

Q: And the Tmax ([3]; male, human, plasma, oral)?
A: The Tmax was ~0.75 h.

Q: What about the half-life ([3]; male, human, plasma, oral) of the same compound?
A: Its half-life is 32.5 to 47 h.

Q: And the “Subjects with at least one AE assessed as related to treatment” value (from here on “Subjects with at least one AE assessed”) (healthy male volunteers [4]; Part 1 (SRD), 27 of 72 subjects (includes placebo subjects))?
A: Its value is 37.5%.

Q: And the “Changes from baseline of QTcF interval, QT interval or heart rate vs placebo” value (healthy male volunteers [4]; Part 1, any of the doses tested)?
A: The value was “no statistically relevant differences”.

Q: What about the “Colour discrimination and visual acuity tests” value (healthy male volunteers [4]; SRD) of the same compound?
A: Its value is “no changes from baseline”.

Q: What about the “Incidence of AEs” value (healthy male volunteers [4]; SRD, 0.5-mg group) of the same compound?
A: Its value is 16.7%.

Q: What about the “Incidence of AEs” value (healthy male volunteers [4]; SRD, 150-mg group) of the same compound?
A: Its value is 100%.

Q: And the “Subjects with eye disorder AE (photopsia, blurred vision or chromatopsia)” value (healthy male volunteers [4]; SRD, 150-mg group, n = 6)?
A: The value was “all six subjects”.

Q: What about the “Subjects with at least one AE” value (healthy male volunteers [4]; SRD, all BI 425809 doses 0.5–150 mg, 34/54 subjects) of the same compound?
A: Its value is 63.0%.

Q: And the “Bond–Lader VAS scores of other items (calmness, contentment, external and internal perception)” value (healthy male volunteers [4]; SRD, dose levels of 100 and 150 mg)?
A: Its value is “increased”.

Q: And the “Bond and Lader VAS and Bowdle VAS scores for subjective feelings of sedation” value (healthy male volunteers [4]; SRD, doses of 10 mg and greater)?
A: The value was “increase”.

Q: What about the “Subjects with abnormalities on the Amsler grid test” value (healthy male volunteers [4]; SRD, one each at 25 and 100 mg) of the same compound?
A: Its value is “two subjects”.

Q: What about the Maximally tolerated dose (healthy male volunteers [4]; SRD, single oral dose, escalation terminated owing to dose-limiting AEs) of the same compound?
A: The Maximally tolerated dose was 150 mg.

Q: And the ECG findings (healthy male volunteers [4]; both parts)?
A: Its ECG findings is “No clinically relevant abnormal findings”.

Q: And the Neurological examination findings (healthy male volunteers [4]; both parts)?
A: Its Neurological examination findings is “No clinically relevant abnormal findings”.

Q: And the “Subjects with at least one AE assessed” value (healthy male volunteers [4]; both parts, 33/83 subjects (includes placebo subjects))?
A: Its value is 39.8%.

Q: What about the “Changes in laboratory parameters, hormone levels, haematology or vital signs” value (healthy male volunteers [4]; either part of the study) of the same compound?
A: Its value is “no clinically relevant changes”.

Q: And the “Time to disappearance of headache” value (healthy male volunteers [4]; first day of dosing)?
A: Its value is ≤ 12 h.

Q: And the Tolerability (healthy male volunteers [4]; single dose, anticipated therapeutic dose range of 5–25 mg)?
A: The Tolerability was “generally well-tolerated”.

Q: What about the “Subjects with at least one AE assessed” value (healthy male volunteers [5]) of the same compound?
A: The value was 54.5%.

Source: article PMC5854750 (European Journal of Drug Metabolism and Pharmacokinetics, 2017)
